The source made the active and inactive calls.
What was measured:
A549 = assay: Cytotoxicity against human A549 cells at 30 uM by MTS assay relative to control; assay type: functional
Procedure, shortened: (§1)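 MTS read-out (CellTiter 96 AQueous One) of proliferation in A549 or HCT-116 cells grown in DMEM with 10% FBS at 37 °C, 5% CO2. Taxol-resistant A549 cells were exposed for 72 h. Compounds were screened at 30 μM versus vehicle, with ≥50% inhibition counted active. Actives were then tested over a concentration range for IC50. Triplicate wells, three independent experiments, mean ± SD.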

HCT-116 = assay: Cytotoxicity against human HCT116 cells at 30 uM by MTS assay relative to control; assay type: functional; procedure, shortened: as §1
HeLa = assay: Cytotoxicity against human HeLa cells at 30 uM by MTS assay; assay type: functional, cell-based
MCF7 = assay: Cytotoxicity against human MCF7 cells at 30 uM by MTS assay; assay type: functional, cell-based
MDA-MB-231 = assay: Cytotoxicity against human MDA-MB-231 cells at 30 uM by MTS assay; assay type: functional, cell-based
HT-29 = assay: Cytotoxicity against human HT-29 cells at 30 uM by MTS assay; assay type: functional, cell-based

Measured: Activity

Cc1cc2c(=O)[nH]c(CNC(=S)SCc3ccc(C#N)cc3)nc2s1
inactive: all assays above

Cc1cc2c(=O)[nH]c(CNC(=S)SCc3ccc([N+](=O)[O-])cc3)nc2s1
inactive: all assays above

Cc1ccc(CSC(=S)NCc2nc3sc(C)cc3c(=O)[nH]2)cc1
inactive: all assays above

CCOC(=O)c1ccc(CSC(=S)NCc2nc3sc(C)cc3c(=O)[nH]2)cc1
inactive: all assays above

Cc1cc2c(=O)[nH]c(CNC(=S)SCc3ccc(F)cc3F)nc2s1
inactive: all assays above

COc1ccccc1CSC(=S)NCc1nc2sc(C)cc2c(=O)[nH]1
inactive: all assays above

Cc1cc2c(=O)[nH]c(CNC(=S)SCc3ccc(Br)cc3)nc2s1
inactive: all assays above

COc1cccc(CSC(=S)NCc2nc3sc(C)cc3c(=O)[nH]2)c1
inactive: all assays above

Cc1cc2c(=O)[nH]c(CNC(=S)SCc3ccc(F)cc3)nc2s1
inactive: all assays above

Cc1cc2c(=O)[nH]c(CNC(=S)SCc3ccccc3)nc2s1
inactive: all assays above

COc1ccc(CSC(=S)NCc2nc3sc(C)cc3c(=O)[nH]2)cc1
inactive: all assays above

— ChEMBL document CHEMBL4152279, “Synthesis, cytotoxic evaluation and target identification of thieno[2,3-d]pyrimidine derivatives with a dithiocarbamate side chain at C2 position” (Eur J Med Chem, 2018)
